# Results published in BindingDB's records for doi:10.1016/s0960-894x(02)00170-1 (Kingston University, 2002).
# pIC50: −log10 of the molar value.
# Target: T1, Steryl-sulfatase (Homo sapiens, UniProt P08842)
# T1 sequence (P08842 whole entry): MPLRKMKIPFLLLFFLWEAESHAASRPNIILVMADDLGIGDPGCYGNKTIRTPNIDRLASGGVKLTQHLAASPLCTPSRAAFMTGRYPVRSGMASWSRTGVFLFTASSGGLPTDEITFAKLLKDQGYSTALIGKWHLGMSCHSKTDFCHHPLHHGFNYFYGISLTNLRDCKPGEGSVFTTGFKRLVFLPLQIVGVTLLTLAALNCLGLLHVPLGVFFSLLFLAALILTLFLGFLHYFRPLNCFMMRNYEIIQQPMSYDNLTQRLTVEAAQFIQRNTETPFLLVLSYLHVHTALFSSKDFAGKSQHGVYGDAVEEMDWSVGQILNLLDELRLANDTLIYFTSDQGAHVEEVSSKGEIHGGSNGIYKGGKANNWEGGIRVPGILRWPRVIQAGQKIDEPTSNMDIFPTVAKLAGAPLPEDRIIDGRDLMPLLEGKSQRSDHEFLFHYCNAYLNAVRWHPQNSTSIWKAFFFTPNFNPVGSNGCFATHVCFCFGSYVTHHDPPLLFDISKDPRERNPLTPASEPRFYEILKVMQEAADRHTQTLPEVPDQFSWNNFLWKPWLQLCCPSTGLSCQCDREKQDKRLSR
# Assay: Compound was evaluated for its inhibitory activity against estrone sulfatase enzyme
# Procedure, shortened: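 They are added to tubes holding [3H]estrone sulfate (300,000 dpm) and inhibitor, which was dried from ethanol under nitrogen. Incubation runs 20 min at 37 °C and is quenched with toluene. Radioactivity in the toluene extract is counted. Triplicates are run alongside no-inhibitor controls and boiled-microsome blanks.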
row,pIC50,Structure (SMILES)
1,5.00,Cc1cc(=O)oc2cc(OS(N)(=O)=O)ccc12 [4-methyl-2-oxo-2H-chromen-7-yl sulfamate]
2,5.38,CCOC(=O)c1ccc(-c2ccc(OS(N)(=O)=O)cc2)cc1
3,4.12,NS(=O)(=O)Oc1ccc(-c2ccccc2)cc1 [Sulfamic acid biphenyl-4-yl ester]
4,5.28,COC(=O)c1ccc(-c2ccc(OS(N)(=O)=O)cc2)cc1
5,5.17,N#Cc1ccc(-c2ccc(OS(N)(=O)=O)cc2)cc1
6,5.46,CCCOC(=O)c1ccc(-c2ccc(OS(N)(=O)=O)cc2)cc1
7,5.24,CCCCOC(=O)c1ccc(-c2ccc(OS(N)(=O)=O)cc2)cc1
